In PubChem BioAssay:
Records with an inconclusive call do not appear.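 The calls were made as follows, unless noted: active = RAM network inhibition above 8.4% in each of two replicates, 3 SD over the compound average; inconclusive = above 8.4% inhibition in only one replicate; inactive = 8.4% inhibition or less in each replicate.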

How the values were obtained:
[1] = OD615 S. cerevisiae growth inhibition, permissive medium, pilot counter-assay, permissive growth control for S. cerevisiae lifespan shortening project (AID 705;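 active = growth inhibition above 25% in both replicates, a cutoff set 3 SD above the mean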); details: OD615, 24 h, at 10 µM, stronger effect = higher value
In short: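 Material: engineered DeaD yeast; Compound: one dose 10 µM, DMSO 0.25% final; Detection: absorbance (optical density) at 615 nm; Buffer or medium: permissive raffinose/galactose medium; Timing: 24 h exposure, 30 °C.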

[2] = Restrictive medium S. cerevisiae growth inhibition, OD615, pilot screen of yeast lifespan reduction project, restrictive growth control (AID 706;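 active = growth inhibition above a set limit, 3 SD over mean compound inhibition, in both replicates, cut at about 43% in these data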;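 also: modified DeaD lifespan yeast strain shifted to restrictive glucose medium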); details: OD615, 48 h, at 10 µM, stronger effect = higher value
In short: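 Buffer or medium: restrictive glucose medium (CSMM-D); test system: modified S. cerevisiae; doses: single dose of 10 µM compound final, 0.25% DMSO; schedule: 48 h compound exposure at 30 °C; detection: absorbance (optical density) measured at 615 nm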

[3] = growth suppression of beta-catenin knockout HCT116, pilot screen, human colon tumor cells (AID 823;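 active = cell viability at or below a set limit in both duplicate runs, the limit being the all-compound median minus 4 SD, cut at about 23% in these data, passing the limit was not always enough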;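 also: 0% = wells killed by 20 µM Hyamine and 100% = untreated DMSO cell wells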); details: CellTiter-Glo, 60 h, at 10 µM, stronger effect = lower value
[4] = growth suppression of PTEN-deleted HCT116, pilot screen, cell-based, HCT116 clonal line, CellTiter-Glo (AID 824;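 active = viability at or below 27.92% in each of two runs, the all-compound median minus 4 SD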;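 also: 0% = 20 µM Hyamine control and 100% = vehicle cell control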); details: 60 h, at 10 µM, stronger effect = lower value
[5] = inhibitors of the yeast RAM network, pilot screen, dse1pr::URA3 reporter, 5-FOA selection (AID 869;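 active = inhibition over a set limit, the all-compound mean plus 3 SD, in both replicate runs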;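 also: 0% = DMSO wells with no growth and 100% = 10 µM 1-NA-PP1 with full growth; RAM network block rescues cells from 5-FOA so hits raise OD615 growth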); details: S. cerevisiae dse1pr::URA3 5-FOA growth, OD615, 2 d; at 10 µM; stronger effect = higher value; strain carries analog-sensitive mutant Cbk1 kinase
[6] = RAM signaling pathway blockade in yeast – S. cerevisiae, Pdr1DBD-CYC8 efflux-inhibited sensitized strain, primary screen (AID 1298);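 also: 0% = DMSO untreated cells without growth and 100% = 10 µM 1-NA-PP1 full growth; higher means more yeast growth rescued from 5-FOA killing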; details: S. cerevisiae cbk1-as DSE1-URA3 strain, 5-FOA growth OD615, 2 d; at 50 µM; stronger effect = higher value
[7] = viability gain of MRP-1-high H69AR cells under doxorubicin, pilot screen, MRP-1 activator project, CellTiter-Glo, duplicate (AID 807;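 active = viability increase at or above a cutoff of the median across tested compounds plus 3 SD, cut at about 8.5% in these data, passing the limit was not always enough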;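 also: compound pretreatment 18-22 h then 72 h combined with doxorubicin; 0% = doxorubicin alone and 100% = vehicle without doxorubicin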); details: H69AR viability with doxorubicin, CellTiter-Glo luminescence; at 10 µM; stronger effect = higher value

Cc1ccc(N2C(=O)Nc3ccc(Br)cc3C2(O)C(=O)NCCCN(C)C)cc1C (configuration not stated)
inactive: growth inhibition [1] -7.06% | growth inhibition [2] -9.65% | viability [3] 91.7% | viability [4] 98.7% | inhibition [5] 0.615% | RAM network inhibition [6] 3.58%

O=C(CCc1ccccc1)Nc1nnc(-c2ccc3c(c2)CCCC3)o1
inactive: growth inhibition [1] -1.89% | growth inhibition [2] 11.3% | viability [3] 53.6% | viability [4] 72.1% | inhibition [5] 0.09% | RAM network inhibition [6] 5.06%

CCC1(C)Cc2nc3sc(C(=O)O)c(N)c3cc2CO1 (configuration not stated)
inactive: growth inhibition [1] -4.39% | viability increase [7] -3.61% | viability [3] 94.2% | inhibition [5] 1.71% | RAM network inhibition [6] 6.29%
